Measurements from different studies.
Compare with care: the assays were run in different laboratories.
LRRK2 G2019S: Leucine-rich repeat serine/threonine-protein kinase 2 (LRRK2, Homo sapiens, UniProt Q5S007, G2019S)
LRRK2: Leucine-rich repeat serine/threonine-protein kinase 2 (LRRK2, Homo sapiens, UniProt Q5S007)

Structure (SMILES) | target | read-out | action | technique | concentration | quantity | result
NS(=O)(=O)c1cc(NC(=O)C2(c3ccccc3Cl)CC2)ccc1Oc1cccc(Cl)c1 | LRRK2 G2019S | cell-free assay |  | competition with immobilised ligand | 1 µM | remaining binding | 100%
Cc1ccc(C(=O)Nc2ccc(CN3CCN(C)CC3)c(C(F)(F)F)c2)cc1C#Cc1cnc2cccnn12 | LRRK2 G2019S | enzyme activity | inhibitor |  | 23.5 nM | remaining activity | 99%
N#CCCc1ccc2c(c1)-c1[nH]c3ccc([N+](=O)[O-])cc3c1CC(=O)N2 | LRRK2 | cell-free assay |  |  | 0.5 µM | remaining signal | 73.8%
O=C(O)[C@H]1[C@H](Cn2nnc3ccccc3c2=O)CC[C@@H]1C(=O)c1ccc(OCCC2CCOCC2)cc1 | LRRK2 G2019S | cell-free assay |  | competition with immobilised ligand | 1 µM | remaining binding | 100%
Cc1sc(C(=O)NC2COC2)cc1-n1cc(NC(=O)Nc2c(F)cccc2Cl)cn1 | LRRK2 | enzyme activity | inhibitor |  | 10 µM | remaining activity | 101%
Cc1cnc(NC2CCOCC2)nc1-n1cnc(C(=O)NC(CN)c2cc(F)cc(Cl)c2)c1 (stereo not shown) | LRRK2 | enzyme activity | inhibitor | radiometric | 1 µM | remaining activity | 95%
COc1cc(-c2cc(-c3ccc(N4CCNCC4)cc3)cnc2N)cc(OC)c1OC | LRRK2 | enzyme activity | inhibitor |  | 0.1 µM | inhibition | 6%
Cc1cc(NC(=O)c2cccc3cc(-c4cccc5[nH]nc(N)c45)ccc23)ccc1F | LRRK2 | enzyme activity | inhibitor |  | 0.1 µM | activity vs control | 98%
CC(C)(C)c1nc2c(s1)c1nc(N)ncc1c1ccc(NS(=O)(=O)c3c(F)cccc3F)c(F)c12 | LRRK2 | enzyme activity | inhibitor | radiometric | 1 µM | remaining activity | 93%
CNCc1ccccc1-c1csc([C@H](C)Nc2nc(C)nc3cc(OC)c(OC)cc23)c1 | LRRK2 G2019S | cell-free assay |  | competition with immobilised ligand | 1 µM | remaining binding | 84%
O=C(Nc1cnn(-c2csc(C(=O)NC3COC3)c2)c1)Nc1c(F)cccc1Cl | LRRK2 | enzyme activity | inhibitor |  | 5 µM | remaining activity | 91.3%
Cc1c(NC(=O)c2cc(C(N)=O)nc3cc(F)ccc23)c(C(F)(F)F)nn1Cc1ccc(C(C)(C)C)cc1 | LRRK2 G2019S | cell-free assay |  | competition with immobilised ligand | 1 µM | remaining binding | 100%
CN1CC(Oc2cnc(C#N)cc2-c2ccn3nc(NC(=O)C4CC4)cc3c2)C1 | LRRK2 | enzyme activity | inhibitor |  | 1 µM | inhibition | -19%
Nc1ncnc2occ(-c3ccc(NC(=O)Nc4cc(C(F)(F)F)ccc4F)cc3)c12 | LRRK2 | cell-free assay | inhibitor |  | 20 µM | remaining signal | 5.2%
CN(C)C1CCN(CC#Cc2nn(C3CCCC3)c3nc(NCc4ccccc4)ncc23)C1 (stereo not shown) | LRRK2 | enzyme activity | inhibitor | FRET | 10 µM | inhibition | 7%
Cc1ccc(Nc2nccc(N(C)c3ccc4c(C)n(C)nc4c3)n2)cc1S(N)(=O)=O | LRRK2 | enzyme activity | inhibitor |  | 0.5 µM | remaining activity | 109%
Cc1ccc(NC(=O)c2ccc(C)c(C(F)(F)F)c2)cc1C#Cc1nn(C2CCC(O)CC2)c2ncnc(N)c12 (stereo not shown) | LRRK2 | cell-free assay |  |  | 10 µM | remaining signal | 15%
O=C1NC(=O)c2cc(Nc3ccc(F)cc3)c(Nc3ccc(F)cc3)cc21 | LRRK2 | cell-free assay |  |  | 0.5 µM | remaining signal | 99.8%
FC(F)(F)c1ccc2c(c1)nc(-c1cccnc1)n2C1CC1 | LRRK2 G2019S | cell-free assay |  | competition with immobilised ligand | 1 µM | remaining binding | 100%
